A short description of data set [1]: Drug level in human HeLa cells treated with 1-(3'-Deoxythymidin-3'-yl)-4-[methyloxycarbonyl-(2'-deoxy-2',2'-difluorocytidin-4N-yl)]-1H-1,2,3-triazole assessed as compound release incubated for 12 hrs by HPLC/MS method. It counts as ADME, cell-based. The essentials:
(§1)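 HeLa cells were incubated with the dimer at 37 °C for 12 h. Cell lysate was analysed by HPLC/MS for released gemcitabine, the deamination product dFdU and the thymidine-triazole fragment. A separately synthesized sample of the thymidine-triazole fragment was used as the reference.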

Data set [2] is described as follows: Selectivity index, ratio of IC50 for cytotoxicity in human NHDF cells to IC50 for cytotoxicity in human HeLa cells. A digest of the protocol: (§2)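 Selectivity index is the IC50 in normal HDF fibroblasts divided by the IC50 in the given cancer line.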
The test system of data set [3] is U-87 MG. Kind of data set: Cytotoxicity in human U87 cells assessed as reduction in cell viability incubated for 72 hrs by SRB assay. It counts as functional, cell-based, U-87MG ATCC. The essentials: (§3)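 SRB assay of cell viability in human cancer lines (HeLa, KB, A549, U87, HepG2) and normal dermal fibroblasts (HDF). IC50 values are […] of three independent experiments.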

Data set [4] is described as follows: Selectivity index, ratio of IC50 for cytotoxicity in human NHDF cells to IC50 for cytotoxicity in human KB cells. A digest of the protocol: as §2
Data set [5] is described as follows: Selectivity index, ratio of IC50 for cytotoxicity in human NHDF cells to IC50 for cytotoxicity in human U87 cells. A digest of the protocol:
as §2

Data set [6] has as its system KB. Put plainly: Cytotoxicity in human KB cells assessed as reduction in cell viability incubated for 72 hrs by SRB assay. It counts as functional, cell-based. The essentials: as §3
A general note: Sulforhodamine B stains cellular protein and so reports cell mass.

A short description of data set [7]: Selectivity index, ratio of IC50 for cytotoxicity in human NHDF cells to IC50 for cytotoxicity in human HepG2 cells. A digest of the protocol: as §2
The nature of data set [8]: Selectivity index, ratio of IC50 for cytotoxicity in human NHDF cells to IC50 for cytotoxicity in human A549 cells. The essentials: as §2
Data set [9] concerns HepG2. Put plainly: Cytotoxicity in human HepG2 cells assessed as reduction in cell viability incubated for 72 hrs by SRB assay. It counts as functional, cell-based. The note with it: HepG2, 72 h. A digest of the protocol: as §3
For data set [10], the system named is NHDF. Kind of data set: Cytotoxicity in human NHDF cells assessed as reduction in cell viability incubated for 72 hrs by SRB assay. It counts as cell-based. The essentials: as §3
Data set [11] relates to HeLa. Put plainly: Cytotoxicity in human HeLa cells assessed as reduction in cell viability incubated for 72 hrs by SRB assay. It counts as functional, cell-based. The essentials:
as §3

In data set [12] the test system is A549. Put plainly: Cytotoxicity in human A549 cells assessed as reduction in cell viability incubated for 72 hrs by SRB assay. The note with it: A549, 72 h. It counts as functional, cell-based. A digest of the protocol:
as §3

A short description of data set [13]: Drug metabolism in human HeLa cells assessed as gemcitabine release incubated for 12 hrs by HPLC/MS method. It counts as ADME, cell-based. A digest of the protocol: as §1
Data set [14] can be described thus: Drug metabolism in human HeLa cells assessed as 2',2'-difluoro-2'-deoxyuridine release incubated for 12 hrs by HPLC/MS method. It counts as ADME, cell-based. The essentials: as §1
Data set [15] can be described thus: Drug metabolism in human HeLa cells assessed as 3'-[4-(hydroxymethyl)-(1,2,3-triazol-1-yl)]-3'-deoxythymidine release incubated for 12 hrs by HPLC/MS method. It counts as ADME, cell-based. The essentials:
as §1

`Cc1cn([C@H]2C[C@H](n3cc(CO)nn3)[C@@H](CO)O2)c(=O)[nH]c1=O`: in data set [1], the Drug uptake result is “Active”.
For `CC(C)(C)OC(=O)O[C@H]1C[C@H](n2cc(F)c(=O)[nH]c2=O)O[C@@H]1Cn1cc(CNc2ccn([C@@H]3O[C@H](CO)[C@@H](O)C3(F)F)c(=O)n2)nn1`, the “Ratio IC50” value is recorded as 2.94 in [2]; 2.97 in [4]; 2.91 in data set [5]; 2.41 in [7]; 2.35 in data set [8]. Besides, the IC50 (usually the concentration that inhibits the measured activity by half) in [3] was determined as 4.73 µM; in [6], 4.62 µM; in [9], 5.71 µM; in data set [10], 13.7 µM; in data set [11] it was 4.68 µM; in data set [12], 5.86 µM.
Regarding `O=C(Nc1ccn([C@@H]2O[C@H](Cn3cc(CNc4ccn([C@@H]5O[C@H](CO)[C@@H](O)C5(F)F)c(=O)n4)nn3)[C@@H](O)C2(F)F)c(=O)n1)OCc1ccccc1`, the “Ratio IC50” value in data set [2] amounted to 2.39; in data set [4] it was 2.44; in [5] it was 2.27; in [7] it was 2.18; in [8] it was 2.34. Moreover, the IC50 in [3] was 4.45 µM; in [6] it was 4.14 µM; in [9], 4.64 µM; in data set [10], 10.1 µM; in data set [11], 4.23 µM; in data set [12], 4.31 µM.
Regarding `CC(C)(C)OC(=O)O[C@@H]1[C@@H](Cn2cc(CNc3ccn([C@@H]4O[C@H](CO)[C@@H](O)C4(F)F)c(=O)n3)nn2)O[C@@H](n2ccc(NC(=O)OCc3ccccc3)nc2=O)C1(F)F`, the “Ratio IC50” value is 2.6 in data set [2]; 2.63 in [4]; 2.13 in data set [5]; 2.07 in data set [7]; 2.51 in data set [8]. The IC50 is 3.81 µM in data set [3]; 3.09 µM in data set [6]; 3.93 µM in data set [9]; 8.12 µM in data set [10]; 3.12 µM in data set [11]; 3.24 µM in data set [12].
For `Cc1cn([C@H]2C[C@H](n3cc(COC(=O)Nc4ccn([C@@H]5O[C@H](CO)[C@@H](O)C5(F)F)c(=O)n4)nn3)[C@@H](CO)O2)c(=O)[nH]c1=O`, the “Ratio IC50” value in data set [2] was determined as 4.41; in [4] it was 4.32; in [5], 3.55; in [7], 4.38; in data set [8] it was 4.01. The IC50 in data set [3] came to 1.89 µM; in [6] it was 1.55 µM; in data set [9], 1.53 µM; in data set [10] it was 6.7 µM; in data set [11], 1.52 µM; in data set [12], 1.67 µM. For the same molecule, the Drug metabolism result in [13] was “Metabolite_Detected”; in [14], “Metabolite_Notdetected”; in [15], “Metabolite_Detected”.
As to `Cc1cn([C@H]2C[C@H](n3cc(CNc4ccn([C@@H]5O[C@H](CO)[C@@H](O)C5(F)F)c(=O)n4)nn3)[C@@H](CO)O2)c(=O)[nH]c1=O`, the IC50 was 10.8 µM in [3]; 12.2 µM in [6]; 12.2 µM in data set [9]; 17.8 µM in data set [10]; 10.9 µM in data set [11]; 10.6 µM in [12]. The Drug metabolism entry was “Metabolite_Detected” in [13] and “Metabolite_Notdetected” in [14].
For `CC(C)(C)OC(=O)O[C@@H]1[C@@H](Cn2cc(CNc3ccn([C@@H]4O[C@H](CO)[C@@H](O)C4(F)F)c(=O)n3)nn2)O[C@@H](n2ccc(N)nc2=O)C1(F)F`, the “Ratio IC50” value is given as 2.65 in data set [2]; 2.67 in data set [4]; 2.4 in data set [5]; 2.1 in data set [7]; 2.58 in data set [8]. Moreover, the IC50 in data set [3] came out at 4.54 µM; in [6] it was 4.09 µM; in data set [9] it was 5.19 µM; in data set [10], 10.9 µM; in data set [11], 4.11 µM; in [12], 4.23 µM.
`Nc1ccn([C@@H]2O[C@H](CO)[C@@H](O)C2(F)F)c(=O)n1` [GEMCITABINE]: the “Ratio IC50” value in data set [2] is listed as 2.07; in data set [4] it was 2.37; in data set [5], 3.73; in data set [7], 3.97; in data set [8], 3.85. Moreover, the IC50 was determined as 5.21 µM in [3]; 8.21 µM in [6]; 4.9 µM in data set [9]; 19.4 µM in [10]; 9.42 µM in data set [11]; 5.05 µM in data set [12]. Also, the Drug uptake entry in data set [1] is listed as “Active”.
For `Cc1cn([C@H]2C[C@H](N=[N+]=[N-])[C@@H](CO)O2)c(=O)[nH]c1=O` [ZIDOVUDINE], the “Ratio IC50” value in data set [2] is listed as 1.34; in data set [4], 1.48; in data set [5], 1.21; in data set [7], 1.11; in data set [8], 1.22. For the same molecule, the IC50 in [3] is 11.9 µM; in data set [6] it was 9.77 µM; in [9] it was 13 µM; in data set [10], 14.4 µM; in [11], 10.8 µM; in data set [12] it was 11.9 µM.
